ChEMBL document CHEMBL1139268, “Camphor sulfonamide derivatives as novel, potent and selective CXCR3 antagonists” (Bioorg Med Chem Lett, 2009)
Values after ≈ are worked out from the molar mass of the structure shown.

Assays:
[1] = target: T1, C-X-C chemokine receptor type 3 (Homo sapiens, UniProt P49682); assay: Antagonist activity at human recombinant CXCR3 receptor expressed in CHO-K1 cells assessed as human IP10-induced calcium flux by FLIPR assay; format: functional, cell-based
T1 sequence (P49682 whole entry): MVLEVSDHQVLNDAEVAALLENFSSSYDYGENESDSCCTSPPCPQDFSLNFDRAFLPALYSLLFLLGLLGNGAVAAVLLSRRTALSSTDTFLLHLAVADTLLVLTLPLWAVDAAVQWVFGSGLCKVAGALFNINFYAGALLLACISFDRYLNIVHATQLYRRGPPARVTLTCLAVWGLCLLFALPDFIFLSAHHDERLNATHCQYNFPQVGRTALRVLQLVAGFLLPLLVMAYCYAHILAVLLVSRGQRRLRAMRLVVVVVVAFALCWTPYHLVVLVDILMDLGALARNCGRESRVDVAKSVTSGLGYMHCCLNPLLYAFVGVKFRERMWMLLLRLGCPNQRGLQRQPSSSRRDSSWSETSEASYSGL

[2] = target: T2, C-X-C chemokine receptor type 3 (Mus musculus, UniProt O88410); assay: Antagonist activity at mouse recombinant CXCR3 expressed in human U2OS cells; format: functional, cell-based
T2 sequence (O88410 whole entry): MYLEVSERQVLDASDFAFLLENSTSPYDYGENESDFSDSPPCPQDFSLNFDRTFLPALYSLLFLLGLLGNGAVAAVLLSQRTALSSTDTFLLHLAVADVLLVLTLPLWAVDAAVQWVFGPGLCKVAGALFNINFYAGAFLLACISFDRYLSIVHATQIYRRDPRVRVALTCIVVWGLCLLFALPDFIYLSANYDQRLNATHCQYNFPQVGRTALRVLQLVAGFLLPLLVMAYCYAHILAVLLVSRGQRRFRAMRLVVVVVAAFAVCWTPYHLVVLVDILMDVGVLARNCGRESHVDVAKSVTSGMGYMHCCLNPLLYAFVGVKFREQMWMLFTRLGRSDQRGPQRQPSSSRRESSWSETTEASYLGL
Summary of the method: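 Human U2OS cells were transiently transduced with a mixture of recombinant BacMam viruses, one expressing murine CXCR3 and one expressing chimeric G-protein Gqi5.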

[3] = target: T1, C-X-C chemokine receptor type 3; assay: Antagonist activity at human recombinant CXCR3 receptor assessed as human IP10-induced calcium mobilization by FLIPR assay; format: functional; details: read-out: pA2 (converted)
[4] = Permeability across artificial membrane; format: ADME; details: PAMPA; read-out: permeability
[5] = Aqueous solubility of the compound; format: physicochemical; details: buffer

SMILES	IC50 [1] [nM]	other results
CC1(C)[C@@H]2CC[C@@]1(CS(=O)(=O)N1CCN(c3ccc(C(F)(F)F)nn3)CC1)C(=O)C2	5010	
C[C@@H]1CN(c2ccc(C(F)(F)F)cn2)[C@@H](C)CN1S(=O)(=O)C[C@]12CC[C@H](CC1=O)C2(C)C	6310	
C[C@H]1CN(S(=O)(=O)C[C@]23CC[C@H](C[C@H]2O)C3(C)C)CCN1c1ncc(C(F)(F)F)cc1F	63.1	IC50 [2]: 1580 nM
CC(=O)c1ccc(N2CCN(S(=O)(=O)C[C@]34CC[C@H](CC3=O)C4(C)C)CC2)nc1	> 31600	
CCNC1C[C@H]2CC[C@]1(CS(=O)(=O)N1CCN(c3ccc(C(F)(F)F)cn3)CC1)C2(C)C (some centres undefined)	7940	
CC1(C)[C@@H]2CC[C@@]1(CS(=O)(=O)N1CCN(c3ccc(C(F)(F)F)c(Cl)n3)CC1)C(=O)C2	251	
CC1(C)[C@@H]2CC[C@@]1(CS(=O)(=O)N1CCN(c3cc(C(F)(F)F)ccn3)CC1)C(=O)C2	25100	
CC1(C)[C@@H]2CC[C@@]1(CS(=O)(=O)N1CCN(c3ccc(C(F)(F)F)cn3)CC1)C(=O)C2	251	Kb [3]: 126 nM; IC50 [2]: 1260 nM
CC1(C)[C@@H]2CC[C@@]1(CS(=O)(=O)N1CCN(c3ccc(C(F)(F)F)cn3)CC1)C(N)C2 (some centres undefined)	794	
C[C@@H]1CN(S(=O)(=O)C[C@]23CC[C@H](CC2=O)C3(C)C)CCN1c1ccc(C(F)(F)F)cn1	501	
CC1(C)[C@@H]2CC[C@@]1(CS(=O)(=O)NC1CCN(c3ccc(C(F)(F)F)cn3)CC1)C(=O)C2	15800	
CC1(C)[C@@H]2CC[C@@]1(CS(=O)(=O)N1CCN(c3ncc(C(F)(F)F)cn3)CC1)C(=O)C2	316	
CC1(C)[C@@H]2CC[C@@]1(CS(=O)(=O)N1CCN(c3ccc(C(F)(F)F)cn3)C(CO)C1)C(=O)C2 (some centres undefined)	398	
CC1(O)C[C@H]2CC[C@]1(CS(=O)(=O)N1CCN(c3ccc(C(F)(F)F)cn3)CC1)C2(C)C (some centres undefined)	200	
CC1(C)[C@@H]2CC[C@@]1(CS(=O)(=O)N1CCN(c3ccc([N+](=O)[O-])cn3)CC1)C(=O)C2	> 31600	
CC1(C)[C@@H]2CC[C@@]1(CS(=O)(=O)N1CCN(c3ccc(C(F)(F)F)cn3)CC1)C(O)C2 (some centres undefined)	158	
CC1(C)[C@@H]2CC[C@@]1(CS(=O)(=O)N1CCN(c3ncc(C(F)(F)F)cc3[N+](=O)[O-])CC1)C(=O)C2	3160	
CC1(C)[C@@H]2CC[C@@]1(CS(=O)(=O)N1CCN(c3ncccc3C(F)(F)F)CC1)C(=O)C2	> 31600	
CC1(C)[C@@H]2CC[C@@]1(CS(=O)(=O)N1C[C@@H]3C[C@H]1CN3c1ccc(C(F)(F)F)cn1)C(=O)C2	> 31600	
C[C@@H]1CN(S(=O)(=O)C[C@]23CC[C@H](CC2=O)C3(C)C)CCN1c1ncc(C(F)(F)F)cc1F	501	
CC1(C)[C@@H]2CC[C@@]1(CS(=O)(=O)N1CCN(c3nc4ccccc4s3)CC1)C(=O)C2	> 12600	
CC(C)C1CN(S(=O)(=O)C[C@]23CC[C@H](CC2=O)C3(C)C)CCN1c1ccc(C(F)(F)F)cn1 (some centres undefined)	> 31600	
CN(CCN(C)S(=O)(=O)C[C@]12CC[C@H](CC1=O)C2(C)C)c1ccc(C(F)(F)F)cn1	> 31600	
CC1(C)[C@@H]2CC[C@@]1(CS(=O)(=O)N1CCN(c3ccc(C(F)(F)F)cn3)CC1)C1(C2)OCCO1	200	
CC1(C)[C@@H]2CC[C@@]1(CS(=O)(=O)N1CCN(c3ncc(C(F)(F)F)cc3F)[C@H](CO)C1)C(=O)C2	316	Papp [4]: 56 ×10⁻⁶ cm/s; solubility [5]: 40 µg/mL (≈ 81 µM); IC50 [2]: 6310 nM
CC1(C)[C@@H]2CC[C@@]1(CS(=O)(=O)N1CCN(c3ccc(C(F)(F)F)cn3)CC1)C(F)C2 (some centres undefined)	794	
CC(=O)NC1C[C@H]2CC[C@]1(CS(=O)(=O)N1CCN(c3ccc(C(F)(F)F)cn3)CC1)C2(C)C (some centres undefined)	2000	
CC1(C)[C@@H]2CC[C@]1(CS(=O)(=O)N1CCN(c3ccc(C(F)(F)F)cn3)CC1)C(=O)C2	1580	

SMILES	IC50 [1] [nM]	other results
CCC1CN(S(=O)(=O)C[C@]23CC[C@H](CC2=O)C3(C)C)CCN1c1ccc(C(F)(F)F)cn1 (some centres undefined)	631	
CC1CN(c2ccc(C(F)(F)F)cn2)CCN1S(=O)(=O)C[C@]12CC[C@H](CC1=O)C2(C)C (some centres undefined)	631	
CC1(C)[C@@H]2CC[C@@]1(CS(=O)(=O)N1CCN(c3cc4ccccc4cn3)CC1)C(=O)C2	15800	
C[C@H]1CN(S(=O)(=O)C[C@]23CC[C@H](CC24OCCO4)C3(C)C)CCN1c1ncc(C(F)(F)F)cc1F	39.8	IC50 [2]: 1580 nM
C[C@H]1CN(S(=O)(=O)C[C@]23CC[C@H](CC2=O)C3(C)C)CCN1c1ncc(C(F)(F)F)cn1	126	IC50 [2]: 1000 nM
CCNC(=O)NC1C[C@H]2CC[C@]1(CS(=O)(=O)N1CCN(c3ccc(C(F)(F)F)cn3)CC1)C2(C)C (some centres undefined)	794	
CC1(C)[C@@H]2CC[C@@]1(CS(=O)(=O)N1CCN(c3ncc(Br)cn3)CC1)C(=O)C2	631	
C[C@H]1CN(S(=O)(=O)C[C@]23CC[C@H](CC2O)C3(C)C)CCN1c1ccc(C(F)(F)F)cn1 (some centres undefined)	158	IC50 [2]: 631 nM
Cc1ccc(N2CCN(S(=O)(=O)C[C@]34CC[C@H](CC3=O)C4(C)C)CC2)nc1	> 31600	
CC1(C)[C@@H]2CC[C@@]1(CS(=O)(=O)N1CCN(c3ncc(C(F)(F)F)cc3F)CC1)C(=O)C2	158	IC50 [2]: 794 nM
C[C@H]1CN(S(=O)(=O)C[C@]23CC[C@H](CC2=O)C3(C)C)CCN1c1ccc(C(F)(F)F)cn1	158	IC50 [2]: 2510 nM
CC1(C)[C@@H]2CC[C@@]1(CS(=O)(=O)N1CCN(c3ccc(Br)cn3)CC1)C(=O)C2	1580	
C[C@H]1CN(S(=O)(=O)C[C@]23CC[C@H](C[C@@H]2O)C3(C)C)CCN1c1ccc(C(F)(F)F)cn1	31.6	IC50 [2]: 200 nM
CC1(C)[C@@H]2CC[C@@]1(CS(=O)(=O)N1CCN(c3cccc(C(F)(F)F)n3)CC1)C(=O)C2	25100	
C[C@H]1CN(S(=O)(=O)C[C@]23CC[C@H](C[C@H]2O)C3(C)C)CCN1c1ccc(C(F)(F)F)cn1	316	IC50 [2]: 631 nM
CC1(C)[C@@H]2CC[C@@]1(CS(=O)(=O)N1CCN(c3nc(Cl)c(C(F)(F)F)cc3Cl)CC1)C(=O)C2	316	
CC1(C)[C@@H]2CC[C@@]1(CS(=O)(=O)N1CCN(c3ccc(C(F)(F)F)cc3F)CC1)C(=O)C2	2000	
CC1(C)[C@@H]2CC[C@@]1(CS(=O)(=O)N1CCN(c3ccc(C(F)(F)F)cc3)CC1)C(=O)C2	> 31600	
CC1(C)[C@@H]2CC[C@@]1(CS(=O)(=O)N1CCN(c3ccc(C(F)(F)F)cn3)C(c3ccccc3)C1)C(=O)C2 (some centres undefined)	> 31600	
CC1(C)[C@@H]2CC[C@@]1(CS(=O)(=O)N1CCCN(c3ccc(C(F)(F)F)cn3)CC1)C(=O)C2	6310	
CC1(C)[C@@H]2CC[C@@]1(CS(=O)(=O)N1CCN(c3ccccn3)CC1)C(=O)C2	> 31600	
CC1(C)[C@@H]2CC[C@@]1(CS(=O)(=O)N1CCN(c3ccc(C(F)(F)F)cn3)CC1)C(NS(C)(=O)=O)C2 (some centres undefined)	631	
CC1(C)[C@@H]2CC[C@@]1(CS(=O)(=O)N1CCC(Nc3ccc(C(F)(F)F)cn3)CC1)C(=O)C2	31600	
CC1CN(S(=O)(=O)C[C@]23CC[C@H](CC2=O)C3(C)C)CCN1c1ccc(C(F)(F)F)cn1 (some centres undefined)	316	
CC1(C)[C@@H]2CC[C@@]1(CS(=O)(=O)N1CCN(c3ccc(C#N)cn3)CC1)C(=O)C2	> 31600	
CC1(C)[C@@H]2CC[C@@]1(CS(=O)(=O)N1CCN(c3ncc(C(F)(F)F)cc3Cl)CC1)C(=O)C2	398	
C[C@H]1CN(S(=O)(=O)C[C@]23CC[C@H](CC2O)C3(C)C)CCN1c1ncc(C(F)(F)F)cc1F (some centres undefined)	50.1	IC50 [2]: 158 nM
